{
  "source": "paper PMC2818593",
  "about": "(Cancer prevention research (Philadelphia, Pa.), 2010)",
  "key": {"H4IIE cells": {"test_system": "H4IIE cells", "test": "GSH levels in H4IIE rat hepatoma cells", "assay_type": "cell-based", "settings": "24 h", "outline": "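H4IIE rat hepatoma cells grown in MEM with 10% heat-inactivated FBS, non-essential amino acids and 1 mM pyruvate at 37 °C, 5% CO2. 3 × 10^6 cells exposed 24 h to 10–160 µM test compound (DMSO 0.5% final as control), then lysed in pH 7.0 phosphate/EDTA. Total GSH measured by enzymatic recycling on 1 µg protein (Bradford), expressed as fold over control. Two-sided tests, p < 0.05.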"}, "GSH": {"test_system": "GSH", "test": "GSH level in rat tissues after dietary ILG", "assay_type": "in vivo", "settings": "10.0 g/kg diet; liver, colon, mammary gland"}, "[1]": {"test_system": "quinone reductase-1 (QR-1)", "test": "QR-1 activity in rat tissues after dietary ILG", "assay_type": "in vivo"}, "[2]": {"test_system": "glutathione S-transferase (GST)", "test": "GST activity in rat tissues after dietary ILG", "assay_type": "in vivo", "settings": "10.0 g/kg diet; liver, colon, mammary gland"}, "[3]": {"test_system": "carcinogen-treated mouse mammary organ culture", "settings": "at 10 µg/mL; cited from earlier work"}, "[4]": {"test_system": "QR-1 activity in mouse Hepa 1c1c7 cells", "settings": "cited from earlier work"}, "[5]": {"test_system": "DMBA-induced mammary tumors", "test": "DMBA-induced mammary carcinogenesis in rats", "assay_type": "in vivo"}, "[6]": {"test": "Quantification of ILG in rat plasma and tissues by LC-MS-MS", "assay_type": "in vivo"}, "[7]": {"test_system": "DMBA-induced mammary tumors", "settings": "preliminary study, 5.0 g/kg diet, cited from earlier work"}, "[8]": {"test": "Metabolism of ILG in the rat", "assay_type": "in vivo", "settings": "rat plasma after administration of ILG"}},
  "note": "Values joined by “and” are separate entries in the source; they are usually repeats but may differ in a detail not shown here. Equal entries are not always repeated. Where two headings read alike, the source gives them in different places.",
  "data": [
    {"smiles": "O=c1cc(-c2ccc(Br)cc2)oc2ccccc12", "note": "[4'-Bromoflavone, reference compound]", "values": [
      {"measurement": "GSH levels", "setting": "H4IIE cells; H4IIE cells, 10 µM, positive control", "value": "significant increase in GSH levels"}
    ]},
    {"smiles": "O=C(/C=C/c1ccc(O)cc1)c1ccc(O)cc1O", "note": "[ILG, 2′,4′,4-trihydroxychalcone]", "values": [
      {"measurement": "GSH levels", "setting": "GSH", "value": "significantly elevated only in the liver"},
      {"measurement": "QR-1 activity", "setting": "[1]; colon, end of in vivo study", "value": "significantly elevated"},
      {"measurement": "QR-1 activity", "setting": "[1]; liver or mammary gland tissues", "value": "no significant induction"},
      {"measurement": "GST activity", "setting": "[2]", "value": "significantly elevated only in the liver"},
      {"measurement": "inhibition in carcinogen-treated mouse mammary organ culture assay", "setting": "[3]", "value": 76, "unit": "%"},
      {"measurement": "dose giving significant increase of total GSH", "setting": "H4IIE cells; rat hepatoma cells", "value": "≥ 80", "unit": "µM"},
      {"measurement": "CD, induction of QR-1 activity", "setting": "[4]", "value": 2, "unit": "µM"},
      {"measurement": "tumor latency", "setting": "[5]; 7.5 and 10 g/kg diet during the entire study", "value": "increased tumor latency"},
      {"measurement": "overall tumor incidence and multiplicity", "setting": "[5]; 7.5 and 10 g/kg diet, after 84 days", "value": "increased the overall tumor incidence and multiplicity"},
      {"measurement": "body weight", "setting": "[5]; between the different groups, 7.5 and 10 g/kg diet", "value": "no significant differences in body weight"},
      {"measurement": "Concentration of ILG in liver tissue", "setting": "[6]; 7.50 g/kg diet + DMBA", "value": "2.56 ± 0.96", "unit": "µg/g tissue"},
      {"measurement": "Concentration of ILG in mammary tissue", "setting": "[6]; 7.50 g/kg diet + DMBA", "value": "0.044 ± 0.014", "unit": "µg/g tissue"},
      {"measurement": "Concentration of ILG in plasma", "setting": "[6]; 7.50 g/kg diet + DMBA", "value": "0.05781 ± 0.01965 µg/mL and 0.0578 ± 0.0196 µg/mL"},
      {"measurement": "Concentration of ILG in liver tissue", "setting": "[6]; 10.0 g/kg diet", "value": "3.25 ± 1.38", "unit": "µg/g tissue"},
      {"measurement": "Concentration of ILG in mammary tissue", "setting": "[6]; 10.0 g/kg diet", "value": "0.094 ± 0.043", "unit": "µg/g tissue"},
      {"measurement": "Concentration of ILG in plasma", "setting": "[6]; 10.0 g/kg diet", "value": "0.1422 ± 0.0359", "unit": "µg/mL"},
      {"measurement": "Concentration of ILG in liver tissue", "setting": "[6]; 10.0 g/kg diet + DMBA", "value": "4.71 ± 1.64", "unit": "µg/g tissue"},
      {"measurement": "Concentration of ILG in mammary tissue", "setting": "[6]; 10.0 g/kg diet + DMBA", "value": "0.084 ± 0.040", "unit": "µg/g tissue"},
      {"measurement": "Concentration of ILG in plasma", "setting": "[6]; 10.0 g/kg diet + DMBA", "value": "0.1346 ± 0.0472", "unit": "µg/mL"},
      {"measurement": "incidence of mammary tumors", "setting": "[7]; after 120 days", "value": "little effect on the incidence of mammary tumors"},
      {"measurement": "tumor latency", "setting": "[7]; one week prior and one week after DMBA", "value": "increased tumor latency"},
      {"measurement": "adverse effects", "setting": "[7]", "value": "no adverse effects were detected"}
    ]},
    {"smiles": "O=C(/C=C/c1ccc(O)cc1)c1ccc(O[C@@H]2O[C@H](C(=O)O)[C@@H](O)[C@H](O)[C@H]2O)cc1O", "note": "[MG5, 4′-glucuronosylisoliquiritigenin]", "values": [
      {"measurement": "relative abundance among the five glucuronides", "setting": "[8]", "value": "most abundant"}
    ]}
  ]
}
